pIC50: −log10 of the molar value. The source made the active and inactive calls. The rule behind the calls is not given here.
test system: HL-60; assay: Cytotoxicity against human HL60 cells by MTT assay; type: functional, cell-based; conditions: not given

Compound | pIC50
COC(=O)[C@@]12C[C@H]3C[C@H](C(C)=O)[C@@H]1N(CCc1c2[nH]c2ccccc12)C3 | 4.31

test system: not listed separately; assay: Cytotoxicity against human 786-O cells by MTT assay; type: functional, cell-based; conditions: 786-0

Compound | pIC50
COC(=O)[C@@]12C[C@H]3C[C@H](C(C)=O)[C@@H]1N(CCc1c2[nH]c2ccccc12)C3 | 4.56

test system: RAW264.7; assay: Anti-inflammatory activity in mouse RAW264.7 cells assessed as LPS-stimulated inhibition of nitric oxide production incubated simultaneously with LPS for 24 hrs by Griess reagent based assay; type: functional, cell-based; conditions: not given
Procedure, shortened: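 RAW264.7 cells grown in RPMI 1640 with 10% heat-inactivated FBS, penicillin 100 U/mL and streptomycin 100 μg/mL; 1 × 10^5 cells/well allowed to adhere 2 h at 37 °C, 5% CO2. Cells exposed to 1 μg/mL LPS for 24 h with or without compounds across a concentration range. Indomethacin as positive control. Nitrite in supernatant measured by Griess reagent. Run in triplicate; IC50 reported.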

Compound | inhibition
COC(=O)[C@@]12C[C@H]3C[C@H](C(C)=O)[C@@H]1N(CCc1c2[nH]c2ccccc12)C3 | Active
COC(=O)[C@@]12C[C@H]3C[C@H]([C@H](C)O)[C@@H]1N(CCc1c2[nH]c2ccccc12)C3CC(C)=O (some centres not stated) | Active
CC[C@H]1C[C@@H]2C[C@@]3(C(=O)OC)c4[nH]c5ccccc5c4CCN(C2CC(C)=O)[C@@H]13 (some centres not stated) | Active
C/C=C1/C[N@+]2(C)CCc3c([nH]c4ccccc34)C(CO)(C(=O)[O-])[C@H]1CC2 (some centres not stated) | inactive
COC(=O)[C@]12C[C@@H]3CN(CCc4c1[nH]c1ccccc41)[C@H]2[C@@H]([C@H](C)O)C3O (some centres not stated) | Active
COC(=O)[C@@]12C[C@H]3C[C@H]([C@H](C)O)[C@@H]1N(Cc1c2n(C=O)c2ccccc12)C3 | inactive
CC[C@H]1C[C@@H]2C[C@@]3(C(=O)OC)c4[nH]c5ccccc5c4CCN(C2CO)[C@@H]13 (some centres not stated) | Active
COC(=O)[C@@]12C[C@@H]3C[C@@H](C(C)O)[C@@H]1N(CC[C@]21Nc2ccccc2C1=O)C3 (some centres not stated) | inactive
C[N@@+]12CCc3c([nH]c4ccccc34)[C@](CO)(C(=O)[O-])[C@@H](CC1)/C(=C\CO)C2 | inactive
C/C=C1/C[N@+]2(C)CCc3c([nH]c4ccccc34)[C@H](C(=O)[O-])[C@H]1CC2 | inactive
C[C@H](O)[C@@H]1C[C@H]2C[C@H]3c4[nH]c5ccccc5c4CCN(C2)[C@@H]13 | Active
C/C=C1/C[N@+]2(C)CCc3c([nH]c4ccccc34)[C@@H](C(=O)[O-])[C@H]1CC2 | inactive

same assay, conditions: RAW264.7, 24 h

pIC50 | Compound
4.38 | CC[C@@]1(O)CC2[C@H]3C(C(=O)OC)=C4Nc5ccccc5C45CCN([C@H]25)[C@H]31 (some centres not stated)
4.37 | COc1ccc2c(c1)c(CC(=O)O)c(C)n2C(=O)c1ccc(Cl)cc1 [INDOMETHACIN]

Compound | pIC50
CC[C@H]1C[C@@H]2CN3CCc4c([nH]c5ccccc45)[C@](C(=O)OC)(C2)[C@H]13 [CORONARIDINE] | 4.59
